# From PubChem
# The entries come from a sample that favours hits as a whole.
# Dynein cargo inh – dynein cargo transport inhibition. z-score, hits read low. AID 1381. 3617.4 mouse cells, GR-EGFP nuclear translocation imaging; test concentration mostly 20 µM; stimulated with dexamethasone, 1 µM; stronger effect = lower value. hit rate 0.47% among 220,000;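 active = plate z-score of nuclear minus cytoplasmic receptor signal below a set negative limit, without overly bright fluorescence or cell loss, cut at about -3.5 in these data, passing the limit was not always enough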;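 also: z-score of nuclear minus cytoplasmic ring GR-EGFP intensity difference per well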
#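 Buffer or medium: tet-free, stripped-serum medium; reagent: dexamethasone at 1.0 µM final, 30 min; incubation: 48 h induction, 1 h compound, 30 min dex at 37 °C; measured by: formaldehyde fixation, Hoechst nuclear stain, 10x automated fluorescence imaging; read-out: nuclear-to-cytoplasmic GR-EGFP distribution per well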
# CHOP inh – blocks CHOP induction under ER stress; AID 2732; hit rate 3.8% among 220,000; inhibition, % at 10 µM; CHO-K1 CHOP-promoter luciferase, tunicamycin-induced, 15-18 h;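 active = compounds that reduced the stress-induced luciferase reporter signal by more than about 70% of percent inhibition, limit read from the data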;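 also: 0% = tunicamycin plus vehicle and 100% = wells without tunicamycin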
# p-CIP stab down – lowers stability of the mouse p/CIP coactivator protein; Q05BA5; F442A p/CIP-EGFP cells, EGFP fluorescence, 16 h; decrease of EGFP signal, % at 10 µM; hit rate 0.01% among 290,000;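 active = EGFP signal decrease of at least 30% at 10 µM or well 3 SD below plate mean, unless failing retest; inactive = the rest, including hits failing retest or dose response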
# Target sequence (Q05BA5 1-1403): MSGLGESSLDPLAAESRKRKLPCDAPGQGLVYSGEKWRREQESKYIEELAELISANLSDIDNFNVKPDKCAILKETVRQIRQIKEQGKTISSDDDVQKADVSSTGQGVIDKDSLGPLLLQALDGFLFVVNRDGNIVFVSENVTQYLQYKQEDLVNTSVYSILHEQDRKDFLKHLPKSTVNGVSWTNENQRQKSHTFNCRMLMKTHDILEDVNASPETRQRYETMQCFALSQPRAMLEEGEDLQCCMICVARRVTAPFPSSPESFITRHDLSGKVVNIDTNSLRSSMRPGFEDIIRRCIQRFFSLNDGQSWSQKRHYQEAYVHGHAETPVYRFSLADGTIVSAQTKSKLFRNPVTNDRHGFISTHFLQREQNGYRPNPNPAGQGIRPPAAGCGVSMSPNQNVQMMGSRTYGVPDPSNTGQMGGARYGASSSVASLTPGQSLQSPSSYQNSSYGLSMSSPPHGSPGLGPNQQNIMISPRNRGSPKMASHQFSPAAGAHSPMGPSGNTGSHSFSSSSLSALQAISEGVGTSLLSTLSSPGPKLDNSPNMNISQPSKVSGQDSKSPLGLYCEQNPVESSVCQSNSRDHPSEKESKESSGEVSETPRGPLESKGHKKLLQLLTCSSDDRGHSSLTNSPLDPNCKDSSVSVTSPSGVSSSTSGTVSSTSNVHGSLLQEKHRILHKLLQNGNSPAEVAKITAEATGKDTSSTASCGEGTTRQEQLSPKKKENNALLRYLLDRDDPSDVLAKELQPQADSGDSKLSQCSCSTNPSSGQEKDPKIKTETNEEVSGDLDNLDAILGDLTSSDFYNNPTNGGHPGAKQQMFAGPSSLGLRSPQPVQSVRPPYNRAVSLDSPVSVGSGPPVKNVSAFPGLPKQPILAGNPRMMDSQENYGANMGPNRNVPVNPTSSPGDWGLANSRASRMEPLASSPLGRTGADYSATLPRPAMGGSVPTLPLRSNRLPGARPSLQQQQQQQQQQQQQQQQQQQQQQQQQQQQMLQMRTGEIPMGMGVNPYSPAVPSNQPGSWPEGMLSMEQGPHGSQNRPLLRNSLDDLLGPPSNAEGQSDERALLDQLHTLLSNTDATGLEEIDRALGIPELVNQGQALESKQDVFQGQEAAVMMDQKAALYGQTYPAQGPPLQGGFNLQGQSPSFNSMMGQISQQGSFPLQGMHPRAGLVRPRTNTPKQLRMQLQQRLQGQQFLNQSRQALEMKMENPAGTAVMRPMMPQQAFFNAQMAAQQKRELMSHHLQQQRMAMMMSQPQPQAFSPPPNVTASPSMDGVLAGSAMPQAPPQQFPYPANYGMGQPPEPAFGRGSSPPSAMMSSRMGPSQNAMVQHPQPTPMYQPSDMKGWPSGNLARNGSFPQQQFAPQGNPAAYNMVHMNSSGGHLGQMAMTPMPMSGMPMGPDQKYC
# XBP1 UPR activ – adaptive UPR (XBP1) activation; CHO-XBP1 luciferase reporter, IRE1-XBP1 UPR activation, luminescence; percent of tunicamycin response, DMSO as zero; activation, % at 20 µM; hit rate 0.33% among 330,000; AID 463104;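 active = versus positive control, 20 µM dose yields 30% or more activation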;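 also: 100% = tunicamycin at 10 µg/mL and 0% = DMSO only wells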
#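 Assay system: CHO-XBP1 luciferase reporter cells; Schedule: 6 h treatment, 37 °C; Detection: glow luminescence from Steady-Glo reagent; Benchmarks: high control tunicamycin 10 µg/mL final, low control DMSO vehicle only.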
# UPR CHOP act – apoptotic UPR (CHOP) activation; AID 449763; activation, % at 10 µM; hit rate 0.34% among 330,000; CHO-CHOP luciferase reporter, luminescence; percent of tunicamycin response over DMSO baseline;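 active = at 10 µM dose, activation of 40% or more, normalized to positive control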;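 also: 100% = tunicamycin at 10 µg/mL and 0% = DMSO alone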
#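 measured by = luciferase luminescence | assay system = CHO-CHOP cells, stable luciferase reporter of PERK-eIF2a-CHOP signalling | amount = 500 reporter cells seeded per well | timing = 6 h compound exposure at 37 °C after overnight seeding | controls = positive tunicamycin 10 µg/mL, negative DMSO alone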
# Beta2AR agonist – activates human beta-2 adrenergic receptor causing internalization. Am2.2-beta2AR cells, FAP receptor internalization, flow cytometry. AID 504454. response, % (concentration not given with the values). hit rate 0.43% among 340,000. P07550;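 active = response above a set limit, near 3 SD of response in nonfluorescent compounds, cut at about 42% in these data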
# An asterisk follows results filed as active; i = inactive; x = no result shown.
SMILES,Dynein cargo inh,CHOP inh,p-CIP stab down,XBP1 UPR activ,UPR CHOP act,Beta2AR agonist
O=C(COc1ccc(Cl)cc1Br)NC(=O)NCc1ccccc1,0.0024,84*,6,1,-2,-6
CCc1ccc(Nc2n[n+](-c3ccccc3)c(-c3c(Cl)cccc3Cl)s2)cc1,x,x,-9,10,14,80*
CCOC(=O)c1cc(NC(=O)N(CC)C2CCCCC2)c(C)nc1C,-0.6,24,1,-1,-3,1
Cc1ccccc1Nc1nc(NCc2ccco2)c2ccccc2n1,1.2,19,11,20,5,10
Nc1ncc2c(n1)-c1ccoc1CC2,x,x,-10,-7,-1,1
CCC(=O)NC(=S)Nc1ccc(NC(=O)COc2ccc(Cl)cc2Cl)cc1,-0.26,90*,-4,14,1,-4
C=CCOC(=O)C1=C(C)NC(SC)=C(C#N)C1c1ccc(OCC)cc1 (stereo unspecified),0.49,95*,1,-1,-3,-7
Cn1c(N)c(C(=O)COC(=O)c2ccc([N+](=O)[O-])o2)c(=O)n(C)c1=O,-1.4,10,3,-1,0,-13
Cc1nc2ccccc2n1CCc1nc2c3ccccc3nc(SCC(=O)NCc3ccco3)n2n1,0.24,72*,7,0,1,-4
CN(CCc1ccccn1)C(=S)Nc1ccc(Cl)cc1Cl,0.19,-3,-3,-1,-1,33
O=C(NCc1ccco1)c1cccs1,-0.52,76*,-17,-4,-1,3
COC(=O)CNC(=O)/C=C/c1ccc(OC)cc1,-0.78,-9,2,2,1,-5
O=C1/C(=N\S(=O)(=O)c2cccs2)C([n+]2ccc(CCCc3ccccc3)cc2)=C([O-])c2ccccc21,0.12,95*,-18,-8,17,1
Cc1ccoc1C(=O)Nc1ccc(CC(=O)O)cc1,-0.21,73*,-23,-4,-6,0
CCOC(=O)N1CCN(Cc2nc(N)nc(Nc3ccc(Oc4ccccc4)cc3)n2)CC1,-1.5,74*,8,-3,0,12
O=C(O)c1ccc(Oc2nc3ccccc3s2)cc1,x,x,x,x,x,-4
O=C(CCCN1C(=O)/C(=C/c2ccccc2Cl)SC1=S)NNC(=O)c1ccc(Cl)cc1,0.089,93*,-1,-6,-7,-1
COc1ccc2c(c1)/C(=C\c1cccc(/C=C3/C(=O)Nc4ccc(OC)cc43)n1)C(=O)N2,x,x,x,x,x,93*
COC(=O)c1ccccc1NCc1cc(=O)oc2cc(O)c(O)cc12,x,x,5,-3,0,-23
Cc1cccc(COc2ccc(/C=N/NC(=O)c3nnn(-c4nonc4N)c3COc3ccc(F)cc3)cc2)c1,-0.2,29,-11,37*,7,-14
CCN(CC)C(=O)c1ccc(S(=O)(=O)N2CCC(c3nc4ccccc4s3)CC2)cc1,0.23,74*,-9,-2,3,-3
O=C(CN(C(=O)c1csnn1)c1ccc2c(c1)OCCO2)NCc1ccccc1,x,x,-15,2,4,6
CN(CC(=O)Nc1ccccc1Cl)C(=O)c1ccc(COc2ccccc2)cc1,x,x,x,-1,2,4
CCC(=O)Nc1cc2nn(-c3ccc(C)cc3)nc2cc1C,0.09,91*,1,-6,-5,6
Cn1ncc2c(N3CCN(c4ccc(Cl)c(Cl)c4)CC3)ncnc21,0.68,84*,-45,0,2,5
SMILES,Dynein cargo inh,CHOP inh,p-CIP stab down,XBP1 UPR activ,UPR CHOP act,Beta2AR agonist
CC(=O)Nc1ccc(S(=O)(=O)Nc2ccccc2C(=O)NCc2cccnc2)cc1,x,x,-3,-3,0,0
C[C@@H]1C(=O)N(c2ccccc2)[C@@H]1c1ccncc1,x,x,x,0,3,-4
Cc1nc2c(OCc3ccccc3)cccn2c1CC#N,x,3,x,x,x,x
O=c1c2ccccc2sn1-c1cc(S(=O)(=O)N2CCOCC2)ccc1N1CCOCC1,-6.5*,20,-23,0,-1,1
COc1ccc(-c2cc(C(F)(F)F)nc(SCC(=O)N(C)Cc3cn(C)nc3C)n2)cc1OC,0.24,13,-16,5,0,-15
Cc1ccc(NC(=O)CN(C)CC(=O)NC2CCCc3ccccc32)cc1 (stereo unspecified),-0.72,23,-8,-3,-1,-1
Oc1ccc(N=Nc2ccc3c(c2)OCO3)c2ccccc12,-0.97,101*,-9,0,66*,x
CC(C)CN=Cc1c(O)c([N+](=O)[O-])cc2oc3c(c12)CCCC3,-0.53,84*,-15,-2,1,-58
O=C(CSc1nnc(CCCO)n1-c1ccccc1)Nc1nccs1,-1,85*,-8,0,1,8
CCOc1ccc(S(=O)(=O)NCc2ccncc2)cc1,-0.99,78*,-5,4,4,-2
O=C(NCc1ccccc1Cl)c1ccc(S(=O)(=O)N2CCCC2)cc1,x,x,x,0,0,3
O=C(COC(=O)C12CC3CC(CC(C3)C1)C2)NCCc1ccccc1,0.77,77*,0,-3,1,-1
O=C(Nc1ccc(-c2csc(Nc3ccccc3)n2)cc1)c1cccc(C(F)(F)F)c1,0.035,91*,14,14,10,12
COc1ccccc1C(=O)Nc1cccc(Oc2c(F)c(F)c(F)c(F)c2F)c1,0.66,39,5,-4,0,0
COc1cccc(-c2cc(C(=O)Nc3c(C)n(C)n(-c4ccccc4)c3=O)no2)c1,0.62,31,-7,1,2,0
O=C(CSc1nc(-c2ccco2)cc(C(F)(F)F)n1)Nc1ccccc1C(F)(F)F,0.87,77*,10,-2,1,2
CCOC(=O)N1CCN(C(=O)c2ccc3c(=O)n(-c4cc(OC)ccc4OC)c(=S)[nH]c3c2)CC1,-0.56,20,11,1,2,4
Nc1nc(Cl)cc(N2CCC(c3cc(-c4ccc(Cl)cc4Cl)n[nH]3)CC2)n1,-0.0096,89*,-26,5,8,-2
Cc1cc(NC(=O)Cn2nnc(-c3ccccc3N)n2)no1,0.023,4,-2,-4,-1,-18
CCOc1cc(/C=N/Nc2cccc(C(=O)O)c2)ccc1OC(=O)c1ccccc1,0.33,92*,19,-8,-8,-1
Cc1cc(C)nc(Nc2n[nH]c(C)n2)n1,-0.62,2,-4,0,0,5
CC(=O)c1ccc(-c2ccc(C(=O)N(C)Cc3nc4ccccc4c(=O)[nH]3)o2)cc1,x,x,x,1,-1,5
